Assay results pooled from the literature.
Each line is one published result; the experiments were not run side by side.
PDE3A: cGMP-inhibited 3',5'-cyclic phosphodiesterase 3A (PDE3A, Homo sapiens, UniProt Q14432)

C[C@H](C(=O)N[C@H]1COc2ccccc2[C@@H]1S(C)(=O)=O)c1ccc(F)cc1  inhibition (PDE3A; cell-free assay; inhibitor; 10 µM): -9%
COc1cc(Nc2ncc(F)c(Nc3ccc4c(n3)NC(=O)C(C)(C)O4)n2)cc(OC)c1OC  inhibition (Eukaryotic translation initiation factor 2-alpha kinase 1 (EIF2AK1, Homo sapiens, UniProt Q9BQI3); binding; competition with immobilised ligand; 10 µM): 38%
C#Cc1n[nH]c2c(-c3cn([C@@H](C)c4ccccc4)c(=O)[nH]c3=O)cc(F)cc12  inhibition (Leucine-rich repeat serine/threonine-protein kinase 2 (LRRK2, Homo sapiens, UniProt Q5S007); enzyme activity; inhibitor; 0.1 µM): 3.8%
CCN(CC)CCCC[C@H](NC(=O)[C@H](CC(C)C)NC(=O)[C@H](C)NC(=O)[C@H](Cc1ccccc1)NC(=O)c1ccc(C(C)(C)C)cc1)C(=O)N[C@@H](CO)C(=O)OC  inhibition (5-hydroxytryptamine receptor 1A (HTR1A, Homo sapiens, UniProt P08908); ligand displacement; radioligand; 10 µM): 19%
Cn1cc(-c2cccc(N3CCc4c(sc5c4CC(C)(C)C5)C3=O)c2CO)cc(Nc2ccncn2)c1=O  inhibition (Leucine-rich repeat serine/threonine-protein kinase 2 (LRRK2, Homo sapiens, UniProt Q5S007, G2019S); enzyme activity; inhibitor; 1 µM): -15%
C[C@@H]1CCCN1CCCCOc1ccc2occc(=O)c2c1  inhibition (Bile salt-activated lipase (Homo sapiens, UniProt P19835); enzyme activity; inhibitor; fluorescence; 10 µM): 6%
C#Cc1n[nH]c2c(-c3cn([C@@H](C)c4ccccn4)c(=O)[nH]c3=O)cc(F)cc12  inhibition (Mitogen-activated protein kinase 14 (MAPK14, Homo sapiens, UniProt Q16539); enzyme activity; inhibitor; 0.1 µM): 4%
c1ccc(C(NCCNC(c2ccccc2)c2ccccc2)c2ccccc2)cc1  inhibition (Apelin receptor (APLNR, Homo sapiens, UniProt P35414); cell-free assay; 10 µM): 46%
CCOC(=O)c1ccc(OC(=O)CCCCCNC(=N)N)cc1  inhibition (Ataxin-3 (ATXN3, Homo sapiens, UniProt P54252); enzyme activity; inhibitor; 10 µM): 3%
COCc1c(-c2cc3cc(C)cc(OC)c3s2)c2c(N)ncnn2c1CN1CCNC(=O)C1  inhibition (Alpha-2C adrenergic receptor (ADRA2C, Homo sapiens, UniProt P18825); ligand displacement; radioligand; 10 µM): 31%
Cn1cc(-c2cc(F)cc(N3CCn4c(cc5c4CCCC5)C3=O)c2CO)cc(Nc2ccc(N3CCN(C4COC4)CC3)cn2)c1=O  inhibition (Serine/threonine-protein kinase PAK 3 (PAK3, Homo sapiens, UniProt O75914); enzyme activity; inhibitor; 0.1 µM): 16%
O=C(Nc1cccnn1)N1CCN([C@@H]2CCOc3cc(C(F)(F)F)ccc32)CC1  inhibition (PDE3A; cell-free assay; 20 µM): 4%
